Drawing on ChEMBL document CHEMBL1147553, “Betulinic acid and its derivatives as anti-angiogenic agents” (Bioorg Med Chem Lett, 2004), this text covers IC50 and ECS ratio for six compounds.

In brackets after ≈: the same amount, converted by molar mass.

One experiment relates to ECV-304. Briefly: Half-maximal cytotoxic concentration of compound against endothelial cell line ECV304. Type of experiment: functional, cell-based. The following applies: Homo sapiens. The method, boiled down:
(§1)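 Cells (10⁴) exposed in triplicate wells to 0.5–10 µg/mL compound from DMSO stock (final DMSO <0.1%). Cells grown in DMEM with L-glutamine, 25 mM HEPES, 10% FBS and antibiotics at 37 °C, 5% CO2. MTT read-out after 120 h. IC50 is the mean of three experiments. Specificity ratio is IC50 in tumor cell divided by IC50 in ECV304.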

Experiment [1] is described as follows: Endothelial cell specificity of compound was determined as cytotoxicity on human tumor cell line A549 to that of endothelial cell. Type of experiment: functional. The method, boiled down: as §1
Experiment [2] in a line: Endothelial cell specificity of compound was determined as cytotoxicity on human tumor cell line DU145 to that of endothelial cell. The experiment is classed as functional. The method, boiled down: as §1
A short description of experiment [3]: Endothelial cell specificity of compound was determined as cytotoxicity on human tumor cell line L132 to that of endothelial cell. The experiment is classed as functional. The method, boiled down:
as §1

Experiment [4] can be described thus: Endothelial cell specificity of compound was determined as cytotoxicity on human tumor cell line PA-1 to that of endothelial cell. Type of experiment: functional. In a few lines: as §1

Broadly, the IC50 is the point on the concentration scale where inhibition reaches its midpoint. The low end stands for greater potency in that assay, the high end for weaker potency in that assay. Regarding `CC(C)[C@@H]1CC[C@]2(C(=O)O)CC[C@]3(C)C(CCC4[C@@]5(C)CC/C(=N\Nc6c(Cl)cc(Cl)cc6Cl)C(C)(C)C5CC[C@]43C)C12` (stereo not given in full), in the experiment on ECV-304, the IC50 worked out at 0.21 µg/mL (≈ 0.323 µM). In addition, the ECS ratio in experiment [1] is reported as 19; in experiment [2], 6.6; in experiment [3] it was 11.4; in experiment [4], 5.2.

As to `CC(C)[C@@H]1CC[C@]2(C(=O)O)CC[C@]3(C)C(CCC4[C@@]5(C)CC(Br)[C@H](O)C(C)(C)C5CC[C@]43C)C12` (stereo not given in full), in the experiment with ECV-304, the IC50 is 0.27 µg/mL (≈ 0.502 µM). The ECS ratio in experiment [1] turned out to be 11.5; in experiment [2], 7; in experiment [3], 3.1; in experiment [4] it was 7.4.

`CC(C)[C@@H]1CC[C@]2(C(=O)O)CC[C@]3(C)C(CCC4[C@@]5(C)CC/C(=N\Nc6ccc(F)cc6)C(C)(C)C5CC[C@]43C)C12` (stereo not given in full) yielded an IC50 in the experiment with ECV-304 of 0.35 µg/mL (≈ 0.62 µM). Moreover, the ECS ratio is 20 in experiment [1], 3.7 in experiment [2], 11.1 in experiment [3] and 1.4 in experiment [4].

`C=C(C)[C@@H]1CC[C@]2(C(=O)O)CC[C@]3(C)[C@H](CC[C@@H]4[C@@]5(C)CC[C@H](O)C(C)(C)[C@@H]5CC[C@]43C)[C@@H]12` [BETULINIC ACID]: in the experiment with ECV-304, the IC50 is 1.26 µg/mL (≈ 2.76 µM). Moreover, the ECS ratio came out at 1.1 in experiment [1], 2.2 in experiment [2], 1 in experiment [3] and 3.2 in experiment [4].

For the compound `CC(C)[C@@H]1CC[C@]2(C(=O)O)CC[C@]3(C)C(CCC4[C@@]5(C)CC/C(=N\NC(=O)c6ccccc6)C(C)(C)C5CC[C@]43C)C12` (stereo not given in full), the IC50 with ECV-304 worked out at 0.39 µg/mL (≈ 0.678 µM). Moreover, the ECS ratio in experiment [1] is recorded as 27.7; in experiment [2] it was 7.7; in experiment [3] it was 1; in experiment [4], 4.3.

`C=C(C)[C@@H]1CC[C@]2(C(=O)O)CC[C@]3(C)[C@H](CC[C@@H]4[C@@]5(C)CCC(=O)C(C)(C)[C@@H]5CC[C@]43C)[C@@H]12` [BETUNOLIC ACID]: the IC50 in the experiment on ECV-304 came to 0.28 µg/mL (≈ 0.616 µM). For the same compound, the ECS ratio was 9.8 in experiment [1], 14.2 in experiment [2], 3.2 in experiment [3] and 9.2 in experiment [4].
